The list is not random: actives were taken first. Their share in the collection is about 3.7%.
KCNK3 inh: human KCNK3 channel inhibition, primary screen; O14649; CHO-KCNK3 thallium flux, FluxOR fluorescence; hits give low values; B-score at 10 µM; 340,000 tested, 0.84% active;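 active = B-score under library mean minus 4 SD, starting fluorescence ratio at most library mean plus 5 SD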;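 also: more negative B-score means stronger inhibition of thallium flux through KCNK3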
Kir21 block: blocks the mouse Kir2.1 inward-rectifier potassium channel. P35561. HEK293-Kir2.1, FluxOR thallium flux fluorescence; hits give low values. B-score at 10 µM. 310,000 tested, 0.85% active;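 active = fluorescence ratio B-score at or below minus 3 SD of library scores, with starting-brightness B-score within 2 SD, cut at about -4.2 in these data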;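 also: channel flux triggered by added potassium and thallium sulfate stimulus; B-score of peak minus minimum fluorescence over baseline after thallium stimulus; more negative B-score means stronger Kir2.1 block with less thallium influx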
KCNQ1 inh: inhibitors of human KCNQ1 potassium channel; P51787; CHO-K1 KCNQ1, FluxOR thallium flux fluorescence; hits give high values; B-score at 10 µM; 310,000 tested, 1.3% active; AID 2642;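 active = compounds whose thallium flux B-score, printed positive for inhibition, exceeds three library SD while starting fluorescence stays within three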;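 also: channel opened by potassium depolarization with thallium stimulus after 20 min compound exposure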
KCNQ1 pot: human KCNQ1 channel potentiation or activation; 310,000 tested, 0.35% active; B-score at 10 µM; CHO-K1 KCNQ1, thallium flux FluxOR fluorescence; hits give high values; AID 2648;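 active = fluorescence ratio B-score, a plate-corrected score, at least three library SD, with initial intensity B-score within 5 SD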
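Medium – assay buffer, equal DMSO in all wells · Material – CHO-K1 cell line with stable KCNQ1 potassium channel expression · Signal – kinetic FluxOR thallium fluorescence, 10-s 1-Hz baseline, 110-s post-stimulus read · Compound – single concentration per compound, DMSO matched to controls · Schedule – 37 °C overnight plating, 90-min dark dye load, 20-min compound pretreatment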
KCNK9 inh: blocks the human KCNK9 two-pore domain potassium channel; HEK293 KCNK9, FluxOR thallium flux fluorescence; hits give low values; B-score at 10 µM; 310,000 tested, 1.2% active; AID 488922;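 active = ratio B-score over 3 SD below the library mean, with starting fluorescence within 5 SD of its mean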;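 also: negative B-score means less thallium flux so channel inhibition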
hERG protect: shields human hERG channel from block by proarrhythmic agents; CHO-hERG, FluxOR thallium flux, dofetilide IC70 present; 310,000 tested, 0.51% active; AID 1511; activation (rescue from dofetilide block), less the hit threshold, % at 10 µM; Q12809;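 active = activation above the mean of controls blocked by dofetilide plus 5 SD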;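 also: thallium influx through hERG after potassium depolarization seen as dye fluorescence rise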
Active calls of the source: *; i = inactive; nt = no result shown.

SMILES | KCNK3 inh | Kir21 block | KCNQ1 inh | KCNQ1 pot | KCNK9 inh | hERG protect
CCOC(=O)c1c(N2C(=O)Nc3ccccc3N2O)n[nH]c1-c1cccc(Cl)c1 | i | 0.11 | i | 36* | i | 11*
CS(=O)(=O)N(CC(=O)N1CCOCC1)c1cc(C(F)(F)F)ccc1Cl | i | 1.2 | i | i | i | 7.3*
CCn1nc(C(=O)N[C@@H](CCSC)c2nc3ccccc3[nH]2)c2ccccc2c1=O | i | 2.4 | i | i | i | -18
CC(C)NC(=O)/C(C#N)=C/c1ccc(N(C)C)o1 | i | -3.7 | 7* | i | i | -14
CCc1noc(C)c1C(=O)Nc1nc2c(C)cc(C)cc2s1 | i | 0.44 | i | i | i | -17
Cc1ccc2nsnc2c1S(=O)(=O)Nc1cccc2nsnc12 | i | 2.1 | i | 11* | i | 5.2*
CN(C)C(CNC(=O)c1ccc(-c2ccccc2)cc1)c1ccccc1 (stereo unspecified) | i | -3.1 | 6* | i | i | -11
NCCSc1c(-c2ccc(Cl)cc2)[nH]c2ccccc12 | i | -9.9* | i | i | -7.3* | -22
CC(C)=CCc1c2c(c3occ(-c4ccc(O)cc4)c(=O)c3c1O)C=CC(C)(C)O2 | i | -1.4 | i | i | i | -8
O=C(NC(=S)Nc1ccc(C(F)(F)F)cc1)c1csnn1 | i | 0.2 | i | 141* | i | 56*
COc1ccccc1C(=O)NNC(=S)NC(=O)c1sc2ccccc2c1Cl | i | 1.1 | i | 25* | i | 25*
Cc1cc(C)n(C(=O)N(c2ccccc2)c2ccccc2)n1 | i | -0.14 | i | i | i | -3
CCc1ccc(CN(C)CC(O)COc2cccc3ccccc23)cc1 (stereo unspecified) | i | -16* | i | i | i | -15
Cc1ccc(C2CC(=O)NC(SCc3ccccc3)=C2C#N)o1 (stereo unspecified) | i | -6.9* | i | i | i | -14
COC(=O)c1cn(NC(=O)CCC2CCCC2)c(=O)c2ccccc12 | i | 0.76 | i | i | i | 5.8*
O=C(NCc1cn(-c2ccccc2)nc1-c1ccccc1)c1cc([N+](=O)[O-])cc([N+](=O)[O-])c1 | i | 1.3 | i | i | i | -5
O=C(CC(CC(=O)c1ccccc1)C(=O)O)c1ccccc1 | i | 0.09 | i | i | i | -15
CC(Sc1ccc(Cl)cc1)C(=O)NNC(=O)c1ccccc1O (stereo unspecified) | i | 1.9 | 6* | i | i | -13
CN(C)CCNC(=O)c1ccc(COc2ccc(Cl)cc2Cl)cc1 | i | -4.8* | i | i | i | -27
COc1ccc(C)cc1N(C(=O)c1snc(C(N)=O)c1N)C(C(=O)NC1CCCCC1)c1ccc(C)o1 (stereo unspecified) | i | -1.8 | i | i | i | -7
COc1cccc(-c2nc(NC(C)C)c3ccccc3n2)c1O | i | 2.1 | i | i | i | -13
O=C(NC(=S)Nc1nc2c(ccc3ccccc32)s1)c1cccs1 | i | 0.65 | i | 9* | i | 0
CC1CCCC(N2CCN(C(=O)c3ccccc3F)CC2)C1 (stereo unspecified) | i | -0.06 | i | i | i | -3
CCn1c(CSCc2ccc(F)cc2)nnc1SCC(=O)NCc1ccccc1 | i | -2.1 | i | i | i | -7
CC(NC(=O)Cc1ccccc1)C(=O)O (stereo unspecified) | i | nt | nt | nt | nt | nt
SMILES | KCNK3 inh | Kir21 block | KCNQ1 inh | KCNQ1 pot | KCNK9 inh | hERG protect
CCCCCN1C=CC=C/C1=C\C=C(C#N)C#N | i | 0.1 | i | i | i | -3
COc1ccc(C(C)=O)cc1CC(=O)Nc1ccccc1-c1ccccc1 | i | 0.05 | i | i | i | -13
Cc1c(C(=O)NCCC2=CCCCC2)oc2ccc(S(=O)(=O)N3CCC4(CC3)OCCO4)cc12 | -9.1* | -1.5 | i | i | i | -21
COc1ccc([C@H]2CC(=O)C=C(c3c(C)cc(C)cc3C)C2)cc1 | i | nt | nt | nt | nt | nt
Cc1cc(C)c(S(=O)(=O)N2CCCC(C(=O)NC3CC3)C2)c(C)c1 (stereo unspecified) | i | 0.08 | i | i | i | -10
COc1cc2c(c(O)c1OC)-c1c(cc(OC)c(OC)c1O)[C@@H](OC(=O)c1ccccc1)[C@@](C)(O)[C@@H](C)[C@@H]2OC(C)=O | nt | -0.22 | i | i | i | 4.7*

Screening data as filed in PubChem BioAssay.
